High-throughput results: PubChem BioAssay, Broad Institute
SIRT5 inh = SIRT5 desuccinylase inhibitors, primary screen, biochemical, fluorescence imaging, single point, set 5; actives 1.1% (n = 330,000); Purified SirT5, succinyl-peptide AMC, trypsin-coupled fluorescence; inhibition, % at 15 µM; AID 652115, 2013; in the data active means inhibition above about 15%; inconclusive means no clear call, values can overlap the other calls
DENV2 CPE = inhibitors of DENV2 cytopathic effect, primary screen, cell-based, plate reader, single concentration | DENV2-infected cells, cytopathic effect rescue | actives 1.7% (n = 350,000) | CPE inhibition, % at 9.99 µM; in the data active means CPE inhibition above about 20%, passing the limit was not always enough; inconclusive means no clear call, values can overlap the other calls; tested in BHK-21 cells
E-sel inducer = E-selectin induction in HUVECs, primary screen, imaging, HUVEC, immunofluorescence imaging, single point | normalized: neutral wells 0, TNF-alpha wells 100 | activation, % at 7.58 µM | actives 0.37% (n = 260,000);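 active means mean E-selectin-positive cell signal at least 10% of the positive control, reached in at least 60% of replicates, without over 20% cell loss; inconclusive means no rule given, readout overlaps actives, possibly toxicity-flagged; inactive means the rest, including those meeting only one limit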
Target sequence (P16581 whole entry, looked up): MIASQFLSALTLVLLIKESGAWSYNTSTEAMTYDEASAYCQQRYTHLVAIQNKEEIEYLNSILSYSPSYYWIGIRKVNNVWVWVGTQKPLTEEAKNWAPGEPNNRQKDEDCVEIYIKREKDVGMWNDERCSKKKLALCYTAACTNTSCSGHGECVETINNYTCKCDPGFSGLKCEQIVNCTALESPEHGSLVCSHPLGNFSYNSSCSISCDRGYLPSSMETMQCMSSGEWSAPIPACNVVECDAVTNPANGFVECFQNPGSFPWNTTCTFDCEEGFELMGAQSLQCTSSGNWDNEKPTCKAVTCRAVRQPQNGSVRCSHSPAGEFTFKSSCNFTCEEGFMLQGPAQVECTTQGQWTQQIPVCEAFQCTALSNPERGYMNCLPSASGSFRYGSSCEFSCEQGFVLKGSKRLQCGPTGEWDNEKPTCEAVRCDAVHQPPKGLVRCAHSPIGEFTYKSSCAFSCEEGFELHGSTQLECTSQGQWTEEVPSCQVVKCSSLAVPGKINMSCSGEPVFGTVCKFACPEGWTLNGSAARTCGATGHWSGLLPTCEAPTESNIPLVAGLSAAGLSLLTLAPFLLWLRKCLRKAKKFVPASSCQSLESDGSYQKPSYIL
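Read-out basis: % PE-positive cells; Test system: HUVEC primary endothelial cells; Technique: immunofluorescence imaging; Dosing: single-point compound dose.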
A number is an active result; – = inactive; ? = inconclusive; · = no result shown; ! = not active in a repeat. Shown are actives, neighbours in structure and some others; about 2.8% of the full set was active somewhere.

SMILES	SIRT5 inh	DENV2 CPE	E-sel inducer
CC(=O)Nc1ccc2c(c1)C(=O)N(C)[C@@H]1CC[C@H](CC(=O)NCC3CCCCC3)O[C@H]1CO2	·	–	–
C[C@H]1CN([C@@H](C)CO)C(=O)c2cc(NS(=O)(=O)c3ccc(Cl)cc3)ccc2O[C@H]1CN(C)S(=O)(=O)c1ccc(F)cc1	–	–	–
CNC[C@@H]1Oc2ccc(NC(=O)Nc3cccc4ccccc34)cc2C(=O)N([C@H](C)CO)C[C@H]1C	–	–	·
Cc1cc(C(=O)CN2C(=O)C(=O)N(Cc3ccco3)C2=O)c(C)n1CCc1ccc(F)cc1	–	–	90
CCCNC(=O)C(Cc1ccc(I)cc1)NC(=O)c1ccc(C#N)cc1 (centres undefined)	·	32.8	–
COC(=O)c1cc(OC)c(OC)cc1NC(=O)c1csc(C)c1	–	–	–
C[C@H]1CN([C@@H](C)CO)C(=O)c2cc(NC(=O)Nc3cccc4ccccc34)ccc2O[C@@H]1CN(C)Cc1ccc(-c2ccccc2)cc1	–	–	–
C[C@@H]1CN([C@H](C)CO)C(=O)c2cc(NC(=O)Nc3ccc(F)cc3)ccc2O[C@H]1CN(C)Cc1ccncc1	–	37	–
C[C@H](CO)N1C[C@H](C)[C@@H](CN(C)Cc2ccc(C(=O)O)cc2)Oc2ccc(NC(=O)c3ccncc3)cc2C1=O	–	–	·
O=C(Cc1ccccc1)N1C[C@@H]2[C@H](c3ccccc31)[C@H](CO)N2C(=O)c1cccc(F)c1	–	–	–
Cc1ccc(S(=O)(=O)Nc2ccc3c(c2)C(=O)N([C@H](C)CO)C[C@@H](C)[C@@H](CN(C)C(=O)C2CCCCC2)OCCCC[C@@H](C)O3)cc1	–	–	–
COC(=O)C[C@@H]1C=C[C@H](NS(=O)(=O)c2ccc(OC)cc2)[C@H](CO)O1	–	–	–
COc1ccccc1S(=O)(=O)N[C@H]1CC[C@@H](CC(=O)N2CCOCC2)O[C@H]1CO	–	–	–
O=C(NCc1ccccc1)C1=C[C@@H](C2CC2)C[C@@H](OCc2ccc(CO)cc2)O1	–	26!	–
C[C@@H](NC(=O)[C@H]1[C@H](CO)[C@H]2Cn3c(ccc(C4=CCCCC4)c3=O)[C@@H]1N2)c1ccccc1	–	–	–
CCCN(C)C[C@@H]1Oc2ncc(C#Cc3ccccc3OC)cc2C(=O)N([C@H](C)CO)C[C@@H]1C	–	–	·
CN1C(=O)c2cc(NC(=O)C3CCCC3)ccc2OC[C@@H]2O[C@@H](CC(=O)O)CC[C@H]21	–	–	–
Cc1ccc(S(=O)(=O)N(C)C[C@@H]2Oc3ccc(NC(=O)Nc4cccc5ccccc45)cc3C(=O)N([C@H](C)CO)C[C@@H]2C)cc1	·	·	–
COc1ccc(C#Cc2cnc3c(c2)C(=O)N([C@H](C)CO)C[C@@H](C)[C@@H](CN(C)CC2CC2)O3)cc1	·	·	–
COc1ccc(S(=O)(=O)Nc2ccc3c(c2)C(=O)N([C@@H](C)CO)C[C@@H](C)[C@H](CN(C)S(=O)(=O)c2cccs2)OCCCC[C@@H](C)O3)cc1	16	–	·
COCCCNC(=O)[C@@]1(Cc2ccccc2N=[N+]=[N-])N=C(c2ccc(OCCCO)cc2)O[C@H]1c1ccccc1N=[N+]=[N-]	–	–	·
Cc1noc(C)c1NC(=O)N(C)C[C@@H]1Oc2ccc(NC(=O)Nc3ccc4c(c3)OCO4)cc2C(=O)N([C@@H](C)CO)C[C@H]1C	–	–	–
C[C@H]1CCCCO[C@H](CN(C)S(=O)(=O)c2ccc(F)cc2)[C@@H](C)CN([C@@H](C)CO)C(=O)c2cc(NC(=O)Nc3ccc(C(F)(F)F)cc3)ccc2O1	–	–	·
O=C(Nc1ccccc1F)N1C[C@@H]2[C@H](c3ccccc31)[C@@H](CO)N2C(=O)c1ccccc1F	–	–	–
CCC(=O)Nc1ccc2c(c1)OC[C@@H](C)N(C(=O)Cc1cccnc1)C[C@@H](C)[C@@H](OC)CN(C)C2=O	–	–	–
SMILES	SIRT5 inh	DENV2 CPE	E-sel inducer
C/C=C/c1ccc([C@H]2[C@@H](CO)N3CCCCN(S(=O)(=O)c4ccccc4)C[C@@H]23)cc1	–	114.6	–
CC1(C)Cc2c(c(N3CCOCC3)nc3sc(C(=O)N4CCCCC4)c(N)c23)CO1	–	–	–
CCOC(=O)C1(Cc2ccccc2C)CCCN(C(=O)c2ccccn2)C1 (centres undefined)	–	–	–
Cc1noc(C)c1S(=O)(=O)Nc1ccc2c(c1)C(=O)N([C@H](C)CO)C[C@H](C)[C@H](CN(C)Cc1ccccc1)O2	–	21	–
COCC(=O)N1CCCCN2[C@H](CO)[C@H](c3ccc(-c4ccc(C)cc4)cc3)[C@@H]2C1	–	?	–
COc1cccc(S(=O)(=O)N2CC3(CN(C(=O)Nc4ccc(F)cc4)[C@H](CO)c4[nH]c5cc(OC)ccc5c43)C2)c1	·	128	–
C[C@H](CO)N1C[C@H](C)[C@H](CN(C)C(=O)Nc2ccc(F)cc2)Oc2c(NC(=O)Nc3cccc4ccccc34)cccc2C1=O	–	41.6	–
CCNc1nc(C#N)nc2c1ncn2-c1cc(F)cc(F)c1	24.6	–	–
CC(=O)c1ccc(OCc2cn(CC(=O)c3ccc(O)cc3)nn2)c(C)c1	–	–	–
CN1CCN(C(=O)C[C@H]2C[C@@H]3c4cc(NC(=O)CC5CC5)ccc4O[C@@H]3[C@@H](CO)O2)CC1	–	–	–
CCNC(=O)[C@@H]1[C@@H](CO)[C@@H]2Cn3c(ccc(/C=C/c4ccccc4)c3=O)[C@@H]2N1C(C)=O	–	62	–
C[C@@H]1CN([C@H](C)CO)S(=O)(=O)c2ccc(C#C[C@@H](C)O)cc2O[C@H]1CN(C)Cc1ccccc1	–	–	–
CC=Cc1ccc2n(c1=O)C[C@@H]1[C@@H](CO)[C@H](C(=O)NCCc3cn(C)cn3)N(C(=O)C3CCC3)[C@H]21 (mixture of isomers)	–	–	–
CS(=O)(=O)c1cccc(-c2nnc(NC(=O)c3ccc(S(=O)(=O)N4CCCC4)cc3)o2)c1	–	60.7	–
COc1ccccc1N=C1SC(C(=O)Nc2cccc(Cl)c2Cl)C(N)=C1C(N)=O (centres undefined)	21	–	–
C[C@@H]1CN([C@H](C)CO)C(=O)c2cc(C#CC3CC3)cnc2O[C@@H]1CN(C)C(=O)c1ccncc1	·	·	–
COc1ccc2c3c(n(C)c2c1)[C@H](CO)N(C(=O)CN1CCOCC1)CC31CCN(C(=O)C2CC2)CC1	–	–	–
COCC(=O)Nc1ccc2c(c1)OC[C@@H](C)N(CC1CC1)C[C@H](C)[C@@H](OC)CN(C)C2=O	–	–	–
CNC(=O)C[C@@H]1CC[C@@H]2[C@H](COc3ccc(NC(=O)Nc4ccccc4F)cc3C(=O)N2C)O1	–	?	–
O=C(C[C@@H]1CC[C@H](NC(=O)CN2CCOCC2)[C@H](CO)O1)NCc1cccc(F)c1	–	–	–
C[C@@H]1CCCCO[C@H](CN(C)Cc2ccc3c(c2)OCO3)[C@H](C)CN([C@@H](C)CO)C(=O)c2cc(NC(=O)Nc3ccc(F)cc3)ccc2O1	–	–	–
O=C(Cc1ccccn1)N[C@@H]1CC[C@H](CCn2cc(-c3cccnc3)nn2)O[C@H]1CO	–	–	–
C/C=C/c1ccc([C@@H]2[C@@H](CN(CC)C(=O)CC)N(C(=O)C3CCC3)[C@H]2CO)cc1	–	25	–
